Measured values published in paper PMC9727797 (Molecular Biology of the Cell, 2022).

Experiments:
TP53–/– RPE-1 cells = test: STLC selection; assay type: cell-based, human; conditions: 24 d; 10 μM STLC; some cells acquired resistance and formed colonies
KIF15-N700 = biological target: T1, KIF15-N700 (Homo sapiens, UniProt Q9NS87); test: Microtubule gliding assay; assay type: biochemical; conditions: 25 µM, singlicate
T1 sequence (Q9NS87 1-700 limits assumed): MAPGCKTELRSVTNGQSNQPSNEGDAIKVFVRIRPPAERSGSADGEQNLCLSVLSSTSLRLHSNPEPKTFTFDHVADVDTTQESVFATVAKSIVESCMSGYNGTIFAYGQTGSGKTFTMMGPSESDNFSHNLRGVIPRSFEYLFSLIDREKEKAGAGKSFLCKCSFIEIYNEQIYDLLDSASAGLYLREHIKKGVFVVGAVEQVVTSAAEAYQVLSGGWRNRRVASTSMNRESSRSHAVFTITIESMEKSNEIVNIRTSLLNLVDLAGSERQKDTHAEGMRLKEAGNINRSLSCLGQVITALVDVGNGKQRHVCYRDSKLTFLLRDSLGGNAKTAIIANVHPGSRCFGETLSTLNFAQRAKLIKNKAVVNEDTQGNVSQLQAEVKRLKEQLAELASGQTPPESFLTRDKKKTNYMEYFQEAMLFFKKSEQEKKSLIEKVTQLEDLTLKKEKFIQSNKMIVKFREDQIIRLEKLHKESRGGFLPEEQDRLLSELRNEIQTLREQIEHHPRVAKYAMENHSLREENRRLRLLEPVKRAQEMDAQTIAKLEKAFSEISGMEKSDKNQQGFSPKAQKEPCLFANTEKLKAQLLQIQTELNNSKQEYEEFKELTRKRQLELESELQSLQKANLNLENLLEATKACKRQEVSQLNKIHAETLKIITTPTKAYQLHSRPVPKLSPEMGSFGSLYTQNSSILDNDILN
Summary of the method: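 His6-KIF15-N700 was expressed in High Five insect cells, then purified by Ni-NTA and Superdex 200 gel filtration. Microtubule gliding was imaged every 5 s for 1 min at 100×. Velocity was taken as distance travelled in 1 min, from ≥15 microtubules at each of three slide locations (n ≥ 50 per slide). Concentration-response curves used eight concentrations from 10 nM up to 30 or 100 µM, in triplicate. Single-point derivative tests used 25 µM.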

KIRC-1 cells = test: Preanaphase spindle monopolarity, KIRC-1 cells; assay type: cell-based, human; conditions: 25 µM
Summary of the method: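 TP53–/– RPE-1 and KIRC-1 cells were grown in DMEM with 10% FBS, penicillin and streptomycin; KIRC-1 medium also contained 10 μM STLC. Cells on coverslips were treated overnight with increasing test-compound concentrations or DMSO. They were then methanol-fixed and stained for KIF15, tubulin and DNA. Preanaphase spindles were scored monopolar or bipolar, in triplicate with n = 100 per replicate (± SEM).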

RPE-1 cells = test: Live cell imaging of metaphase duration; assay type: cell-based, human; conditions: Munesib-1 50 µM, Fift-IN and GW108X 25 µM

## N[C@@H](CSC(c1ccccc1)(c1ccccc1)c1ccccc1)C(=O)O [STLC, S-trityl-L-cysteine]
TP53–/– RPE-1 cells
  cell killing by STLC alone: killed the majority

## CSc1ncc2c(n1)-c1ccc(CO)cc1N(C)S2(=O)=O [M-206, 8-(hydroxymethyl)-6-methyl-2-(methylthio)-6H-benzo[c]pyrimido[4,5-e][1,2]thiazine 5,5-dioxide]
KIF15-N700
  % inhibition of KIF15 microtubule gliding activity: blocked KIF15 activity as effectively as Munesib-1

## CSc1ncc2c(n1)-c1ccc(C(=O)O)cc1N(C)S2(=O)=O [M-201, 6-methyl-2-(methylthio)-6H-benzo[c]pyrimido[4,5-e][1,2]thiazine-8-carboxylic acid 5,5-dioxide]
KIF15-N700
  % inhibition of KIF15 microtubule gliding activity: blocked KIF15 activity as effectively as Munesib-1

## CSc1ncc2c(n1)-c1ccc(C(=O)N3CCNCC3)cc1N(C)S2(=O)=O [M-205, (6-methyl-2-(methylthio)-5,5-dioxido-6H-benzo[c]pyrimido[4,5-e][1,2]thiazin-8-yl)(piperazin-1-yl)methanone]
KIRC-1 cells
  monopolarity index compared with the parent compound: substantially increased the monopolarity index

## O=C1Nc2ccc(C(=O)c3ccco3)cc2/C1=C/c1cc(Cl)c(O)c(Cl)c1 [GW108X, reference compound]
RPE-1 cells
  metaphase duration (metaphase plate formation until anaphase onset): significant increase in metaphase duration
